≈ marks a conversion by molar mass, not a printed value.
What was measured:
[1] = Cytotoxicity against mouse EAC cells in aerobic condition assessed as cell viability at 1 ug/ml after 2 hrs by trypan blue exclusion assay; assay type: functional; details: Ehrlich, read-out: Activity
Summary of the method: (§1)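 EAC cells aspirated from ascitic fluid of pre-inoculated female Swiss albino mice, suspended at 2.5×10⁶ cells/ml. Compounds freshly diluted in DMSO, 0.1 ml added per tube. Parallel aerobic and anaerobic tube sets; anaerobic tubes gassed with N₂ throughout. Incubation 2 h, then centrifugation. Trypan blue exclusion with haemocytometer counts; % viability = unstained cells/total cells × 100. DMSO-only negative control.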

HepG2 = experiment: Growth inhibition of human HepG2 cells after 48 hrs by SRB assay; assay type: functional, cell-based; details: HepG2, 48 h
Summary of the method: (§2)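 Cells plated at 10⁴ per well and allowed 24 h to attach. Compounds dissolved in DMSO were added at 0.1, 2.5, 5 and 10 µg/ml and incubated 48 h at 37 °C under 5% CO₂. Cells were then fixed, washed and stained with sulforhodamine B, and colour intensity was read on an ELISA reader.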

[2] = Cytotoxicity against mouse EAC cells in aerobic condition assessed as cell viability at 25 ug/ml after 2 hrs by trypan blue exclusion assay; assay type: functional; details: Ehrlich, read-out: Activity; summary of the method: as §1
[3] = Cytotoxicity against mouse EAC cells in hypoxic condition assessed as cell viability at 1 ug/ml after 2 hrs by trypan blue exclusion assay; assay type: functional; details: Ehrlich, read-out: Activity; summary of the method: as §1
[4] = Cytotoxicity against mouse EAC cells in hypoxic condition assessed as cell viability at 50 ug/ml after 2 hrs by trypan blue exclusion assay; assay type: functional; details: Ehrlich, read-out: Activity; summary of the method: as §1
[5] = Cytotoxicity against mouse EAC cells in hypoxic condition by trypan blue exclusion assay; assay type: functional, cell-based; details: Ehrlich
Summary of the method: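 EAC suspension (2.5×10⁶ cells/ml, from ascitic fluid of pre-inoculated female Swiss albino mice) exposed 2 h to DMSO-dissolved compounds over 1–100 µg/ml, in air or under continuous N₂. Viability by trypan blue exclusion, haemocytometer counts. IC50 taken as the concentration causing 50% mortality in net cell numbers.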

Ehrlich = experiment: Cytotoxicity against mouse EAC cells in hypoxic condition assessed as concentration required for 1% cell survival
[6] = Cytotoxicity against mouse EAC cells in aerobic condition assessed as cell viability at 50 ug/ml after 2 hrs by trypan blue exclusion assay; assay type: functional; details: Ehrlich, read-out: Activity; summary of the method: as §1
[7] = Ratio of IC50 for mouse EAC cells in aerobic condition to IC50 for mouse EAC cells in hypoxic condition
[8] = Cytotoxicity against mouse EAC cells in aerobic condition by trypan blue exclusion assay; assay type: functional, cell-based; details: Ehrlich; summary of the method: as §1
U-251 = experiment: Growth inhibition of human U251 cells after 48 hrs by SRB assay; assay type: functional, cell-based; details: U-251, 48 h; summary of the method: as §2
[9] = Cytotoxicity against mouse EAC cells in hypoxic condition assessed as cell viability at 5 ug/ml after 2 hrs by trypan blue exclusion assay; assay type: functional; details: Ehrlich, read-out: Activity; summary of the method: as §1
[10] = Cytotoxicity against mouse EAC cells in hypoxic condition assessed as cell viability at 100 ug/ml after 2 hrs by trypan blue exclusion assay; assay type: functional; details: Ehrlich, read-out: Activity; summary of the method: as §1
[11] = Cytotoxicity against mouse EAC cells in aerobic condition assessed as cell viability at 10 ug/ml after 2 hrs by trypan blue exclusion assay; assay type: functional; details: Ehrlich, read-out: Activity; summary of the method: as §1
[12] = Cytotoxicity against mouse EAC cells in hypoxic condition assessed as cell viability at 10 ug/ml after 2 hrs by trypan blue exclusion assay; assay type: functional; details: Ehrlich, read-out: Activity; summary of the method: as §1
[13] = Cytotoxicity against mouse EAC cells in hypoxic condition assessed as cell viability at 25 ug/ml after 2 hrs by trypan blue exclusion assay; assay type: functional; details: Ehrlich, read-out: Activity; summary of the method: as §1
[14] = Cytotoxicity against mouse EAC cells in aerobic condition assessed as cell viability at 100 ug/ml after 2 hrs by trypan blue exclusion assay; assay type: functional; details: Ehrlich, read-out: Activity; summary of the method: as §1
[15] = Cytotoxicity against mouse EAC cells in aerobic condition assessed as cell viability at 5 ug/ml after 2 hrs by trypan blue exclusion assay; assay type: functional; details: Ehrlich, read-out: Activity; summary of the method: as §1

## CCOc1ccc(/N=C/c2c(-c3ccccc3)[n+]([O-])c3ccc(OC)cc3[n+]2[O-])cc1
[1]
  viability at 1 µg/mL: 99.3%
HepG2
  IC50: 0.77 µg/mL (≈ 1.85 µM)
[2]
  viability at 25 µg/mL: 92.3%
[3]
  viability at 1 µg/mL: 99.3%
[4]
  viability at 50 µg/mL: 64.9%
[5]
  IC50: 70 µg/mL (≈ 168 µM)
Ehrlich
  Potency: > 100 µg/mL
[6]
  viability at 50 µg/mL: 91.1%
[7]
  HCR (IC50 air/IC50 hypoxia ratio): > 1.4
[8]
  IC50: > 100 µg/mL
U-251
  IC50: > 10 µg/mL
[9]
  viability at 5 µg/mL: 97%
[10]
  viability at 100 µg/mL: 30.5%
[11]
  viability at 10 µg/mL: 95.4%
[12]
  viability at 10 µg/mL: 92.9%
[13]
  viability at 25 µg/mL: 84.4%
[14]
  viability at 100 µg/mL: 84.1%
[15]
  viability at 5 µg/mL: 99%

## CCOc1ccc(NCc2nc3cc(OC)ccc3[n+]([O-])c2-c2ccccc2)cc1
[1]
  viability at 1 µg/mL: 100%
HepG2
  IC50: 4.95 µg/mL (≈ 12.3 µM)
[2]
  viability at 25 µg/mL: 97.6%
[3]
  viability at 1 µg/mL: 100%
[4]
  viability at 50 µg/mL: 87%
[5]
  IC50: > 100 µg/mL
Ehrlich
  Potency: > 100 µg/mL
[6]
  viability at 50 µg/mL: 93.3%
[7]
  HCR (IC50 air/IC50 hypoxia ratio): > 1
[8]
  IC50: > 100 µg/mL
U-251
  IC50: > 10 µg/mL
[9]
  viability at 5 µg/mL: 99%
[10]
  viability at 100 µg/mL: 80.7%
[11]
  viability at 10 µg/mL: 96.3%
[12]
  viability at 10 µg/mL: 98%
[13]
  viability at 25 µg/mL: 95%
[14]
  viability at 100 µg/mL: 85%
[15]
  viability at 5 µg/mL: 98.6%

## COc1ccc(NC(=O)Nc2c(C)[n+]([O-])c3ccc(OC)cc3[n+]2[O-])cc1
HepG2
  IC50: 6 µg/mL (≈ 16.2 µM)
U-251
  IC50: > 10 µg/mL

## Cc1c(NC(=O)OC(C)C)[n+]([O-])c2cc(Cl)ccc2[n+]1[O-]
[1]
  viability at 1 µg/mL: 100%
HepG2
  IC50: > 10 µg/mL
[2]
  viability at 25 µg/mL: 97%
[3]
  viability at 1 µg/mL: 100%
[4]
  viability at 50 µg/mL: 96.3%
[6]
  viability at 50 µg/mL: 96.4%
U-251
  IC50: > 10 µg/mL
[9]
  viability at 5 µg/mL: 98.3%
[10]
  viability at 100 µg/mL: 90.6%
[11]
  viability at 10 µg/mL: 98.3%
[12]
  viability at 10 µg/mL: 97.3%
[13]
  viability at 25 µg/mL: 96%
[14]
  viability at 100 µg/mL: 92%
[15]
  viability at 5 µg/mL: 98.8%

## COc1ccc2c(c1)[n+]([O-])c(NC(=O)OC(C)C)c(C)[n+]2[O-]
[1]
  viability at 1 µg/mL: 100%
HepG2
  IC50: 6 µg/mL (≈ 19.5 µM)
[2]
  viability at 25 µg/mL: 97%
[3]
  viability at 1 µg/mL: 94.8%
[4]
  viability at 50 µg/mL: 76.2%
[5]
  IC50: > 100 µg/mL
Ehrlich
  Potency: > 100 µg/mL
[6]
  viability at 50 µg/mL: 92.6%
[7]
  HCR (IC50 air/IC50 hypoxia ratio): > 1
[8]
  IC50: > 100 µg/mL
U-251
  IC50: > 10 µg/mL
[9]
  viability at 5 µg/mL: 91.9%
[10]
  viability at 100 µg/mL: 63.2%
[11]
  viability at 10 µg/mL: 99%
[12]
  viability at 10 µg/mL: 90.4%
[13]
  viability at 25 µg/mL: 82.3%
[14]
  viability at 100 µg/mL: 87.7%
[15]
  viability at 5 µg/mL: 99%

## Cc1c(C(=O)N=[N+]=[N-])[n+]([O-])c2cc(Cl)ccc2[n+]1[O-]
[1]
  viability at 1 µg/mL: 100%
[2]
  viability at 25 µg/mL: 98%
[3]
  viability at 1 µg/mL: 99.3%
[4]
  viability at 50 µg/mL: 70.3%
[5]
  IC50: > 100 µg/mL
Ehrlich
  Potency: > 100 µg/mL
[6]
  viability at 50 µg/mL: 91.2%
[7]
  HCR (IC50 air/IC50 hypoxia ratio): > 1
[8]
  IC50: > 100 µg/mL
[9]
  viability at 5 µg/mL: 92.6%
[10]
  viability at 100 µg/mL: 59.1%
[11]
  viability at 10 µg/mL: 98%
[12]
  viability at 10 µg/mL: 88.3%
[13]
  viability at 25 µg/mL: 84.2%
[14]
  viability at 100 µg/mL: 81.8%
[15]
  viability at 5 µg/mL: 98%

## COc1ccc(NC(=O)Nc2c(C)[n+]([O-])c3ccc(Cl)cc3[n+]2[O-])cc1
[1]
  viability at 1 µg/mL: 99.6%
HepG2
  IC50: 0.5 µg/mL (≈ 1.33 µM)
[2]
  viability at 25 µg/mL: 79.2%
[3]
  viability at 1 µg/mL: 86.7%
[4]
  viability at 50 µg/mL: 10.3%
[5]
  IC50: 10 µg/mL (≈ 26.7 µM)
Ehrlich
  Potency: > 100 µg/mL
[6]
  viability at 50 µg/mL: 73.3%
[7]
  HCR (IC50 air/IC50 hypoxia ratio): 10
[8]
  IC50: 100 µg/mL (≈ 267 µM)
U-251
  IC50: > 10 µg/mL
[9]
  viability at 5 µg/mL: 73.3%
[10]
  viability at 100 µg/mL: 5.3%
[11]
  viability at 10 µg/mL: 83%
[12]
  viability at 10 µg/mL: 50.2%
[13]
  viability at 25 µg/mL: 24.2%
[14]
  viability at 100 µg/mL: 54.6%
[15]
  viability at 5 µg/mL: 98%

## COc1ccc2c(c1)[n+]([O-])c(C(=O)N=[N+]=[N-])c(C)[n+]2[O-]
[1]
  viability at 1 µg/mL: 94.5%
HepG2
  IC50: 3.61 µg/mL (≈ 13.1 µM)
[2]
  viability at 25 µg/mL: 80.7%
[3]
  viability at 1 µg/mL: 94.5%
[4]
  viability at 50 µg/mL: 6.2%
[5]
  IC50: 12.5 µg/mL (≈ 45.4 µM)
Ehrlich
  Potency: 90 µg/mL (≈ 327 µM)
[6]
  viability at 50 µg/mL: 77.9%
[7]
  HCR (IC50 air/IC50 hypoxia ratio): > 8
[8]
  IC50: > 100 µg/mL
U-251
  IC50: > 10 µg/mL
[9]
  viability at 5 µg/mL: 81.1%
[10]
  viability at 100 µg/mL: 1.3%
[11]
  viability at 10 µg/mL: 83.9%
[12]
  viability at 10 µg/mL: 58.3%
[13]
  viability at 25 µg/mL: 11.3%
[14]
  viability at 100 µg/mL: 56%
[15]
  viability at 5 µg/mL: 99%

## N#Cc1c(N)[n+]([O-])c2ccc(Cl)cc2[n+]1[O-]
[1]
  viability at 1 µg/mL: 100%
[2]
  viability at 25 µg/mL: 95%
[3]
  viability at 1 µg/mL: 94%
[4]
  viability at 50 µg/mL: 43.5%
[5]
  IC50: 13.5 µg/mL (≈ 57.1 µM)
Ehrlich
  Potency: > 100 µg/mL
[6]
  viability at 50 µg/mL: 94.3%
[7]
  HCR (IC50 air/IC50 hypoxia ratio): > 7.4
[8]
  IC50: > 100 µg/mL
[9]
  viability at 5 µg/mL: 87.8%
[10]
  viability at 100 µg/mL: 5%
[11]
  viability at 10 µg/mL: 97.3%
[12]
  viability at 10 µg/mL: 71.3%
[13]
  viability at 25 µg/mL: 65.1%
[14]
  viability at 100 µg/mL: 94%
[15]
  viability at 5 µg/mL: 98.8%

## Nc1n[n+]([O-])c2ccccc2[n+]1[O-] [TIRAPAZAMINE]
HepG2
  IC50: 56.6 µg/mL (≈ 318 µM)
U-251
  IC50: 71.2 µg/mL (≈ 400 µM)

— ChEMBL document CHEMBL1177836, “New quinoxaline 1, 4-di-N-oxides: anticancer and hypoxia-selective therapeutic agents” (Eur J Med Chem, 2010)
